L929 necroptosis = blocks zVAD induced death of L929 cells; L929 zVAD necroptosis rescue, ATP luminescence, 24 h; with zVAD 60 µM; viability rescue, % at 10 µM; 220,000 tested, 0.38% active;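 active = activation, scaled between plate controls, above about 75%, limit read from the data; inactive = activation under that limit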;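 note: 0% = zVAD with DMSO and 100% = DMSO alone without zVAD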
TNF necrop inh = TNF-alpha cell death inhibition in Jurkat FADD-/- cells. Jurkat FADD-/- TNF necroptosis rescue, ATP luminescence, 24 h; 0 = TNF only, 100 = no-TNF cells. activation (protection from cell death), % at 10 µM. 220,000 tested, 0.068% active;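 active = activation, meaning protection from cell death, of at least 50% relative to plate controls; inactive = activation below 50%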;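 note: necroptosis triggered by 40 ng/mL TNF-alpha added together with compound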
MDM2 E3 inh = blocks human Mdm2 ubiquitin ligase activity; cell-based MDM2 ubiquitination luciferase reporter, 2 h; 0 = plate control, 100 = twice control, blank-subtracted; 210,000 tested, 0.11% active; signal enhancement, % at 5 µM; Q00987;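 active = signal enhancement of 30% or more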;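 note: luminescence tracks abundance of the self-degrading MDM2-luciferase fusion protein; higher signal means inhibition of MDM2 E3 ligase activity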
Target sequence (Q00987 whole entry, looked up, the tested form may be a part): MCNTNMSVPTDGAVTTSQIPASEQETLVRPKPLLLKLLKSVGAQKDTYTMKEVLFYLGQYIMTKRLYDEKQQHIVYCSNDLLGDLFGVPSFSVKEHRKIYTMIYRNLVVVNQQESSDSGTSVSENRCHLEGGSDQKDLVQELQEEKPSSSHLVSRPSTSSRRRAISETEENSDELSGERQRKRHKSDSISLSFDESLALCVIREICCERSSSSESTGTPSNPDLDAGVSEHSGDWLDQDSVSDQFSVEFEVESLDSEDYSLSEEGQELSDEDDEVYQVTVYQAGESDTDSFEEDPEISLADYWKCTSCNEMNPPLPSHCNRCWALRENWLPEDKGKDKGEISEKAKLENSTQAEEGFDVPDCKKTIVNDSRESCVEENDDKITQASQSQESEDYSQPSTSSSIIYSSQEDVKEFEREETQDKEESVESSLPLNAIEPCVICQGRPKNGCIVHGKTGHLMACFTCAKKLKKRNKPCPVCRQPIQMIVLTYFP
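Test system: mammalian cells stably expressing self-ubiquitinating, self-degrading MDM2 E3–luciferase fusion; Amount: 2000 cells in each well; Medium: DMEM; Schedule: 4 h settle plus 2 h compound, 37 °C; Technique: SteadyLite luciferase luminescence after 15 min room-temperature reagent incubation; Benchmarks: plate control and blank wells.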
E-sel TNF inh = blocks E-selectin expression induced by TNF alpha. HUVEC TNFa-induced E-selectin immunofluorescence, high content. inhibition, % at 2 µM. 120,000 tested, 0.71% active. AID 1246;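 active = inhibition above the batch mean plus 3 SD, and confirmed as a hit on visual image review, cut at about 43% in these data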;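 note: 0% = TNF-stimulated DMSO wells and 100% = unstimulated control wells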
HSV replic up = increases HSV replication in cells | maximum fold increase | 220,000 tested, 0.005% active | AID 1956 | HSV replication augmentation in cells, fold increase; in the data active = maximum fold increase above about 1.5; tested in PC3 cells
zVAD death conf = confirmed blocker of zVAD induced death in L929 cells | shares compounds with L929 necroptosis | L929 zVAD-induced necroptosis rescue, ATP luminescence, 24 h | activation (protection from necroptosis), % at 10 µM | 760 tested, 16% active | AID 463117;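 active = mean protection from necroptosis of at least 50% over duplicate tests; inactive = mean protection below 50%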;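 note: 0% = cells with zVAD alone and 100% = vehicle cells without zVAD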
* hit, by the source's call; i = inactive; · = not tested or not shown. Hits are enriched below; roughly 0.89% of the tested compounds scored in any of these assays.

SMILES	L929 necroptosis	TNF necrop inh	MDM2 E3 inh	E-sel TNF inh	HSV replic up	zVAD death conf
FC(F)(F)c1nc(-c2cccnc2)ncc1-c1nnnn1-c1ccccc1	0	-11	-11	-29	i	·
Cc1ccc(NC(=O)COC(=O)c2ccc3c(c2)NC(=O)C2CCCN32)cc1C (configuration not stated)	90*	-4	1	-29	i	61*
COc1ccccc1NC(=O)/C(=N/OCc1ccc(C#N)cc1)C(C)=O	76*	-1	-11	·	i	1
Cc1cc(C)nc(N/N=C/C2=C(O)CC(c3ccc(F)cc3)CC2=O)n1 (configuration not stated)	6	-13	-6	·	i	·
O=C(CSc1nnc(-c2ccncc2)o1)N1CCCCCC1	76*	0	2	·	i	0
COc1ccc(CCNC(=O)C/C(C)=N/NC(=O)C(c2ccccc2)c2ccccc2)cc1OC	80*	36	-8	·	i	10
Cc1ccc(S(=O)(=O)Nc2cccc3ncccc23)s1	75*	-5	-27	4	i	47
CCN(CC)CCNC(=O)c1cc2c(=O)n(C)c3ccccc3c2n1C	77*	5	-11	-10	i	20
Cc1cc(C)nc(NS(=O)(=O)c2ccc(NC(=O)Nc3ccccc3F)cc2)n1	0	2	-8	·	i	·
CS(=O)(=O)c1ccc2nc(NC(=O)Cc3ccccc3)sc2c1	76*	8	-3	·	·	22
CN(C)C=NC(=O)/C(C#N)=C1\CCc2ccccc2N1	83*	15	-18	11	i	6
COC(=O)c1ccc(NC(=O)Nc2ccc(OC)cc2)cc1	83*	5	-3	·	i	2
CC(=O)N(C)c1ccc(NC(=O)Nc2ccc(C)c(C)c2)cc1	77*	-2	-11	·	i	39
C/C(=N\NC(N)=O)c1ccccc1Cl	0	2	-26	·	i	·
O=C(CN1C(=O)C2C3CC(C(Br)C3Br)C2C1=O)Nc1ccc(C(=O)O)cc1 (configuration not stated)	0	-1	2	·	i	·
Cc1ccsc1/C=N/Nc1nc2ccccc2s1	66	18	-17	-1	i	·
COc1ccc(C2SCCN2C(=O)c2ccc([N+](=O)[O-])cc2)cc1 (configuration not stated)	1	7	-9	-8	i	·
Oc1ccc(-c2csc(Nc3ncccn3)n2)c(O)c1	81*	9	-3	·	i	48
COC(=O)CSc1nc(C)cc(C)c1C#N	5	0	7	·	i	·
CCOc1ccc(NC(=O)C(=O)NCCCn2ccnc2)cc1	0	-6	-17	-17	i	·
CCCNC(=O)C12CCC(C)(c3nc4cc(C)c(C)cc4nc31)C2(C)C (configuration not stated)	3	1	-2	·	i	·
CN(C(=S)Nc1ccc(Oc2ccccc2)cc1)c1ccc(O)cc1	2	-1	-5	87*	·	·
CCN(CC)S(=O)(=O)c1cccc(C(=O)NCCCn2ccnc2)c1	0	0	-43	·	i	·
O=C(CN1C(=O)C2C3C=CC(C4CC34)C2C1=O)Nc1cnc2ccccc2c1 (configuration not stated)	75*	5	-2	·	i	0
Cc1cc(N/N=C/c2ccncc2)nc2ccccc12	81*	50*	-12	·	i	77*
O=C(Nc1ccc2nc(-c3ccccc3)[nH]c2c1)c1ccco1	15	0	3	-22	i	·
Cc1ccc(C(=O)Nc2cccc(C(F)(F)F)c2)cc1NC(=O)c1nccn1C	82*	4	4	·	i	10
Cc1ccc(C)c(NCC(O)c2ccccc2)c1 (configuration not stated)	1	1	-10	·	i	·
COc1ccccc1NC(=S)N(Cc1ccco1)Cc1cc2cc(C)c(C)cc2[nH]c1=O	0	-14	-17	-8	·	·

Bioassay records as filed in PubChem.
